What was measured:
[1] = target: Platelet-activating factor receptor (Rattus norvegicus) (UniProt P46002); assay: Intravenous dose required to reduce the arterial blood pressure caused by PAF by 50% in rats; type: functional
How it was run: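 Male Sprague-Dawley rats (180-220 g) under pentobarbital anesthesia (50 mg/kg ip); carotid blood pressure recorded. Compound in saline given iv (femoral vein) 3 min before PAF 0.5 µg/kg iv; controls got vehicle. % inhibition of hypotension vs controls. ID50 from linear regression of one curve, ≥4 doses, each the mean of ≥2 independent experiments.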

[2] = target: Platelet-activating factor receptor (Mus musculus) (UniProt Q62035); assay: Dose required to inhibit PAF-induced mortality by 50% in mice; type: functional; conditions: Mus sp.
Chain of Platelet-activating factor receptor (Mus musculus) (Q62035 whole entry): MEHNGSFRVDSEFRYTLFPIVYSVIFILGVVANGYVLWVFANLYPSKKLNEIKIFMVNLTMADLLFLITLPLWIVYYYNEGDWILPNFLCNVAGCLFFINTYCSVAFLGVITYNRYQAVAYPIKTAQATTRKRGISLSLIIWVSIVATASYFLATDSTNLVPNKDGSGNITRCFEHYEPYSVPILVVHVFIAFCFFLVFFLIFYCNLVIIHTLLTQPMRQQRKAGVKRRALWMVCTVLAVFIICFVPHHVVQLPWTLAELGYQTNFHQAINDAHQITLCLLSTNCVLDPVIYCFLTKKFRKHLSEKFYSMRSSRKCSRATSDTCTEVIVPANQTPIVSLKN
How it was run: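 Male Swiss mice (22-26 g), groups of 10; test compound given po (20 mL/kg), controls 1% Tween 80. 60 min later, C18-PAF 100 µg/kg plus propanolol 1 mg/kg injected into a lateral tail vein. Mortality scored 2 h after PAF; % inhibition vs controls. ID50 from linear regression of one curve, ≥4 points. Initial dose 3 mg/kg; further doses only if >50% inhibition.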

Chain of Platelet-activating factor receptor (Rattus norvegicus) (P46002 whole entry): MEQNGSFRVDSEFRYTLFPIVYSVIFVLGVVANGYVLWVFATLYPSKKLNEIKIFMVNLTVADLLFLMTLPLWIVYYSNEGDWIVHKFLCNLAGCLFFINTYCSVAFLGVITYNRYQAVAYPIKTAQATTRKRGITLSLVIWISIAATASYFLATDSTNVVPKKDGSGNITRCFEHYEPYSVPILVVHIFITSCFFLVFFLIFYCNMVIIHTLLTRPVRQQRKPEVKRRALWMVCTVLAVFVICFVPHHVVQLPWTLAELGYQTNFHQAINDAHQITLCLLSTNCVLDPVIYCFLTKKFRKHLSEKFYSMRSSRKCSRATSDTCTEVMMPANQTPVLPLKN

Row | Compound | ID50 [1] [mg/kg] | ID50 [2] [mg/kg]
1 | Cc1ncccc1C(C#N)N1CCN(C(=O)CS(=O)(=O)C(c2ccccc2)c2ccccc2)CC1 (stereo unspecified) | 0.11 | > 3
2 | Cc1ncccc1C(C#N)N1CCN(C(=O)CC(NC(N)=O)c2ccccc2)CC1 (stereo unspecified) | – | > 3
3 | COC(=O)NC(CC(=O)N1CCN(C(C#N)c2cccnc2C)CC1)c1ccc(C(F)(F)F)cc1 (stereo unspecified) | 0.014 | 1.6
4 | Cc1ncccc1C(C#N)N1CCN(C(=O)CCC(c2ccccc2)c2ccccc2)CC1 (stereo unspecified) | 0.028 | > 3
5 | Cc1ncccc1C(C#N)N1CCN(C(=O)CNC(C)(c2ccccc2)c2ccccc2)CC1 (stereo unspecified) | 0.057 | > 3
6 | CNC(=O)C(CC(=O)N1CCN(C(C#N)c2cccnc2C)CC1)c1ccccc1 (stereo unspecified) | 0.05 | 0.78
7 | Cc1ncccc1C(C#N)N1CCN(C(=O)CN(C=O)C(c2ccccc2)c2ccccc2)CC1 (stereo unspecified) | 0.016 | 1.5
8 | Cc1ncccc1C(C#N)N1CCN(C(=O)CC(c2ccccc2)N(Cc2ccccc2)Cc2ccccc2)CC1 (stereo unspecified) | 0.068 | > 3
9 | Cc1ncccc1C(C#N)N1CCN(C(=O)CC(NS(C)(=O)=O)c2ccccc2)CC1 (stereo unspecified) | 0.017 | 1
10 | Cc1ncccc1C(C#N)N1CCN(C(=O)CC(O)(c2ccccc2)c2ccccc2)CC1 (stereo unspecified) | 0.039 | 0.69
11 | C=CCNC(CC(=O)N1CCN(C(C#N)c2cccnc2C)CC1)c1ccccc1 (stereo unspecified) | – | 1
12 | COC(=O)N(C)C(CC(=O)N1CCN(C(C#N)c2cccnc2C)CC1)c1ccccc1 (stereo unspecified) | 0.036 | 2
13 | Cc1ncccc1C(C#N)N1CCN(C(=O)CC(NC(=O)N2CCCC2)c2ccccc2)CC1 (stereo unspecified) | 0.055 | 0.97
14 | Cc1ncccc1C(C#N)N1CCN(C(=O)COC(c2ccccc2)c2ccccc2)CC1 (stereo unspecified) | 0.048 | > 3
15 | CCOC(=O)NC(CC(=O)N1CCN(C(C#N)c2cccnc2C)CC1)c1ccccc1 (stereo unspecified) | 0.025 | 0.23
16 | C#CCNC(CC(=O)N1CCN(C(C#N)c2cccnc2C)CC1)c1ccccc1 (stereo unspecified) | – | 3
17 | Cc1ncccc1C(C#N)N1CCN(C(=O)CC(NS(=O)(=O)c2ccccc2)c2ccccc2)CC1 (stereo unspecified) | 0.04 | > 3
18 | Cc1ncccc1C(C#N)N1CCN(C(=O)[C@H](CO)NC(c2ccccc2)c2ccccc2)CC1 (stereo partly specified) | 0.02 | 2.4
19 | Cc1ncccc1C(C#N)N1CCN(C(=O)CC(c2ccccc2)n2cccc2)CC1 (stereo unspecified) | 0.014 | 1
20 | Cc1ncccc1C(C#N)N1CCN(C(=O)CNC2c3ccccc3-c3ccccc32)CC1 (stereo unspecified) | 0.085 | > 3

Row | Compound | ID50 [1] [mg/kg] | ID50 [2] [mg/kg]
21 | Cc1ncccc1C(C#N)N1CCN(C(=O)CC(O)(c2ccccc2)C(F)(F)F)CC1 (stereo unspecified) | 0.013 | 0.44
22 | Cc1ncccc1C(C#N)N1CCN(C(=O)/C=C(/c2ccccc2)C(F)(F)F)CC1 (stereo unspecified) | – | > 3
23 | Cc1ncccc1C(C#N)N1CCN(C(=O)C(C)(C)C(F)(c2ccccc2)c2ccccc2)CC1 (stereo unspecified) | 0.34 | > 3
24 | Cc1ncccc1C(C#N)N1CCN(C(=O)/C=C(\c2ccccc2)C(F)(F)F)CC1 (stereo unspecified) | 0.12 | > 3
25 | Cc1ncccc1C(C#N)N1CCN(C(=O)[C@H](C)NC(c2ccccc2)c2ccccc2)CC1 (stereo partly specified) | 0.025 | 1.6
26 | Cc1ncccc1C(C#N)N1CCN(C(=O)CC(NC(=O)OCc2ccccc2)c2ccccc2)CC1 (stereo unspecified) | 0.018 | > 3
27 | CCc1ncccc1C(C#N)N1CCN(C(=O)CNC(c2ccccc2)c2ccccc2)CC1 (stereo unspecified) | 0.063 | 0.7
28 | CCOC(=O)C(c1cccnc1C)N1CCN(C(=O)CC(c2ccccc2)c2ccccc2)CC1 (stereo unspecified) | – | > 30
29 | Cc1ncccc1C(C#N)N1CCN(C(=O)CC(N)c2ccccc2)CC1 (stereo unspecified) | 0.92 | > 3
30 | Cc1ncccc1C(CO)N1CCN(C(=O)CC(c2ccccc2)c2ccccc2)CC1 (stereo unspecified) | – | > 3
31 | Cc1ncccc1C(C#N)N1CCN(C(=O)CC(NC(=O)Oc2ccccc2)c2ccccc2)CC1 (stereo unspecified) | 0.036 | > 3
32 | Cc1ncccc1C(C#N)N1CCN(C(=O)CC(NC(=O)c2ncccc2O)c2ccccc2)CC1 (stereo unspecified) | 0.036 | 3
33 | CC(=O)NC(CC(=O)N1CCN(C(C#N)c2cccnc2C)CC1)c1ccccc1 (stereo unspecified) | 0.035 | 0.09
34 | Cc1ncccc1C(C#N)N1CCN(C(=O)CC(O)(c2ccc(F)cc2)c2ccc(F)cc2)CC1 (stereo unspecified) | 0.051 | > 3
35 | Cc1ncccc1C(C#N)N1CCN(C(=O)CCNC(c2ccccc2)c2ccccc2)CC1 (stereo unspecified) | 0.044 | 0.62
36 | Cc1ncccc1C(C#N)N1CCN(C(=O)CC(NC(=O)c2cccnc2O)c2ccccc2)CC1 (stereo unspecified) | 0.12 | > 3
37 | CC(=O)N(CC(=O)N1CCN(C(C#N)c2cccnc2C)CC1)C(c1ccccc1)c1ccccc1 (stereo unspecified) | 0.039 | 2
38 | Cc1ncccc1C(C#N)N1CCN(C(=O)CC(c2ccccc2)C(F)(F)F)CC1 (stereo unspecified) | 0.023 | > 3
39 | Cc1ncccc1C(C#N)N1CCN(C(=O)CC(c2ccccc2)N2CCCC2)CC1 (stereo unspecified) | 0.22 | –
40 | CNC(CC(=O)N1CCN(C(C#N)c2cccnc2C)CC1)c1ccccc1 (stereo unspecified) | 0.067 | 3

Row | Compound | ID50 [1] [mg/kg] | ID50 [2] [mg/kg]
41 | Cc1ncccc1C(C#N)N1CCN(C(=O)C=C(c2ccccc2)c2ccccc2)CC1 (stereo unspecified) | 0.038 | 2.2
42 | Cc1ncccc1C(C#N)N1CCN(C(=O)CON=C(c2ccccc2)c2ccccc2)CC1 (stereo unspecified) | 0.071 | > 3
43 | Cc1ncccc1C(C#N)N1CCN(C(=O)CC(NC(=O)c2ccccc2)c2ccccc2)CC1 (stereo unspecified) | 0.056 | > 3
44 | C#CC(c1cccnc1C)N1CCN(C(=O)CNC(c2ccccc2)c2ccccc2)CC1 (stereo unspecified) | – | > 3
45 | Cc1ncccc1C(C#N)N1CCN(C(=O)CN(C(c2ccccc2)c2ccccc2)S(C)(=O)=O)CC1 (stereo unspecified) | 0.083 | > 3
46 | CO/N=C(/C)C(c1cccnc1C)N1CCN(C(=O)CC(c2ccccc2)c2ccccc2)CC1 (stereo unspecified) | – | > 3
47 | Cc1ncccc1C(C#N)N1CCN(C(=O)CC(NC(=O)OC(C)(C)C)c2ccccc2)CC1 (stereo unspecified) | 0.049 | 1.2
48 | Cc1ncccc1C(C#N)N1CCN(C(=O)CC(c2ccccc2)c2ccccc2)CC1 (stereo unspecified) | 0.015 | 0.9
49 | Cc1ncccc1C(C#N)N1CCN(C(=O)CC(NC(=O)c2cccnc2)c2ccccc2)CC1 (stereo unspecified) | 0.029 | 0.41
50 | Cc1ncccc1C(C#N)N1CCN(C(=O)CC(c2ccccc2)N2CCCC2=O)CC1 (stereo unspecified) | 0.026 | 0.13
51 | Cc1ncccc1C(C#N)N1CCN(C(=O)CC(c2ccccc2)N2CCOC2=O)CC1 (stereo unspecified) | 0.029 | 1
52 | Cc1ncccc1C(C#N)N1CCN(C(=O)C[S+]([O-])C(c2ccccc2)c2ccccc2)CC1 (stereo unspecified) | 0.034 | > 3
53 | Cc1ncccc1C(C#N)N1CCN(C(=O)CC(c2ccccc2)N2CCCS2(=O)=O)CC1 (stereo unspecified) | 0.048 | > 3
54 | Cc1ncccc1C(C#N)N1CCN(C(=O)CC(NC(=O)OCC(C)C)c2ccccc2)CC1 (stereo unspecified) | 0.017 | > 3
55 | CCOC(=O)C(CC(=O)N1CCN(C(C#N)c2cccnc2C)CC1)(c1ccccc1)c1ccccc1 (stereo unspecified) | 0.12 | > 3
56 | Cc1ncccc1C(C#N)N1CCN(C(=O)CC(NCc2cccnc2)c2ccccc2)CC1 (stereo unspecified) | 0.029 | > 3
57 | Cc1ncccc1C(C#N)N1CCN(C(=O)CNC(c2ccc(F)cc2)c2ccc(F)cc2)CC1 (stereo unspecified) | 0.049 | 3
58 | Cc1ncccc1C(C#N)N1CCN(C(=O)[C@@H](C)NC(c2ccccc2)c2ccccc2)CC1 (stereo partly specified) | – | > 3
